Assay results from ChEMBL document CHEMBL1124759, “Fluoronaphthyridines and quinolones as antibacterial agents. 2. Synthesis and structure-activity relationships of new 1-tert-butyl 7-substituted derivatives” (J Med Chem, 1990).
Converted amounts (≈) assume the structure as drawn.

Experiments:
Enterococcus faecalis = assay: In vitro minimum inhibitory concentration (MIC) against Enterococcus faecalis A 9808 at 37 degrees C for 18 h.; format: functional
How it was run: (§1)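 Two-fold serial broth dilution in nutrient broth. Inoculum adjusted to 10^6 cfu/mL. Compounds tested from 0.0005 to 250 µg/mL.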

Enterococcus faecium = assay: In vitro minimum inhibitory concentration (MIC) against Enterococcus faecium A 24885 at 37 degrees C for 18 h.; format: functional; how it was run: as §1
Serratia marcescens = assay: In vitro minimum inhibitory concentration (MIC) against Serratia marcescens A 20019 at 37 degrees C for 18 hr; format: functional; how it was run: as §1
Pseudomonas aeruginosa [1] = assay: In vitro minimum inhibitory concentration (MIC) against Pseudomonas aeruginosa A 9843 at 37 degree C for 18 h; format: functional; how it was run: as §1
Enterobacter cloacae = assay: In vitro minimum inhibitory concentration (MIC) against Enterobacter cloacae A 9656 at 37 degrees C for 18 h.; format: functional
Escherichia coli [2] = assay: In vitro minimum inhibitory concentration (MIC) against Escherichia coli A 15119 at 37 degrees Celsius for 18 h.; format: functional; how it was run: as §1
Staphylococcus aureus [3] = assay: In vitro minimum inhibitory concentration (MIC) against Staphylococcus aureus Smith A 9537 at 37 degrees C for 18 hr; format: functional; how it was run: as §1
Morganella morganii = assay: In vitro minimum inhibitory concentration (MIC) against Morganella morganii A 15153 at 37 degrees C for 18 h.; format: functional; how it was run: as §1
Klebsiella pneumoniae [4] = assay: In vitro minimum inhibitory concentration (MIC) against Klebsiella pneumoniae A 9664 at 37 degrees C for 18 h.; format: functional; how it was run: as §1
Staphylococcus aureus [5] = assay: Efficacy on systematic infections against Staphylococcus aureus A 9537 after oral administration in mice; format: functional; details: read-out: PD50
How it was run: (§2)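 Mice given compound orally after lethal systemic infection. Read-out is the oral dose protecting 50% of mice from death (PD50), reported in mg/kg.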

Escherichia coli [6] = assay: Efficacy on systematic infections against Escherichia coli A 15119 after oral administration in mice; format: functional; details: read-out: PD50; how it was run: as §2
Escherichia coli [7] = assay: In vitro minimum inhibitory concentration (MIC) against Escherichia coli A 15119 at 37 degrees C for 18 h.; format: functional; how it was run: as §1
Klebsiella pneumoniae [8] = assay: In vitro minimum inhibitory concentration (MIC) against Klebsiella pneumoniae A 9664 at 37 degrees Celsius for 18 h.; format: functional; how it was run: as §1
Pseudomonas aeruginosa [9] = assay: Efficacy on systematic infections against Pseudomonas aeruginosa A 9843 after oral administration in mice; format: functional; details: read-out: PD50; how it was run: as §2
Klebsiella pneumoniae [10] = assay: Efficacy on systematic infections against Klebsiella pneumoniae A 9664 after oral administration in mice; format: functional; details: read-out: PD50; how it was run: as §2
Pseudomonas aeruginosa [11] = assay: In vitro minimum inhibitory concentration (MIC) against Pseudomonas aeruginosa A 9843 at 37 degrees Celsius for 18 h; format: functional; how it was run: as §1
Klebsiella pneumoniae [12] = assay: In vitro minimum inhibitory concentration (MIC) […] A 9664 at 37 degrees Celsius for 18 h.; format: functional; how it was run: as §1
[13] = (§3) Tested for aqueous solubility; format: physicochemical; details: aqueous medium; read-out: S
How it was run: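 An excess of solid was shaken overnight in water for injection at isoelectric pH. The mixture was filtered, and the filtrate was diluted and quantified by HPLC with UV detection.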

Pseudomonas aeruginosa [14] = assay: In vitro minimum inhibitory concentration (MIC) against Pseudomonas aeruginosa A 9843 at 37 degrees C for 18 h; format: functional; how it was run: as §1
[15] = as §3; details: aqueous medium
Canis familiaris [16] = assay: in vivo; details: dog, po, 25 mg/kg
Klebsiella pneumoniae [17] = assay: In vitro minimum inhibitory concentration (MIC) against Klebsiella pneumoniae A 9664 at 37 degrees C for 18 h; format: functional; how it was run: as §1
Canis familiaris [18] = assay: in vivo; details: dog, po, 25 mg/kg; remark: listed apart in the source
Mus musculus [19] = assay: Dose to protect 50% of mice from lethal infection after intravenous administration; format: functional
Mus musculus [20] = assay: Dose to protect 50% of mice from lethal infection after peroral administration.; format: functional; details: po; how it was run: as §2
Canis familiaris [21] = organism: Canis familiaris; details: dog, in vivo, po, 25 mg/kg
in vivo = details: dog, urine, po, 25 mg/kg
Staphylococcus aureus [22] = assay: Efficacy on systematic infections against Staphylococcus aureus Smith A 9537 after oral administration in mice; format: functional; details: read-out: PD50; how it was run: as §2

SMILES | MIC (Enterococcus faecalis) | MIC (Enterococcus faecium) | MIC (Serratia marcescens) | MIC (Pseudomonas aeruginosa [1]) | MIC (Enterobacter cloacae) | MIC (Staphylococcus aureus [3]) | MIC (Morganella morganii) | MIC (Klebsiella pneumoniae [4]) | ED50 (Staphylococcus aureus [5]) | ED50 (Escherichia coli [6]) | MIC (Escherichia coli [7]) | ED50 (Pseudomonas aeruginosa [9]) | ED50 (Klebsiella pneumoniae [10]) | further results
CC(C)(C)n1cc(C(=O)O)c(=O)c2cc(F)c(N3C[C@@H](N)[C@@H](F)C3)nc21.CS(=O)(=O)O | 0.5 µg/mL | 4 µg/mL | 0.5 µg/mL | 2 µg/mL | 0.25 µg/mL | 0.015 µg/mL | 0.5 µg/mL | 0.06 µg/mL |  |  |  |  |  | MIC (Escherichia coli [2]): 0.25 µg/mL
CS(=O)(=O)O.C[C@H]1CN(c2nc3c(cc2F)c(=O)c(C(=O)O)cn3C(C)(C)C)C[C@@H]1N | 0.06 µg/mL | 0.5 µg/mL | 0.13 µg/mL | 0.25 µg/mL | 0.015 µg/mL | 0.008 µg/mL | 0.13 µg/mL |  | 1.6 mg/kg | 2.4 mg/kg | 0.015 µg/mL | 6.3 mg/kg | 6.3 mg/kg | MIC (Klebsiella pneumoniae [8]): 0.06 µg/mL
CCNCC1CCN(c2nc3c(cc2F)c(=O)c(C(=O)O)cn3C(C)(C)C)C1 (stereo not given) | 2 µg/mL (≈ 5.12 µM) | 8 µg/mL (≈ 20.5 µM) | 1 µg/mL (≈ 2.56 µM) |  | 0.25 µg/mL (≈ 0.64 µM) | 0.13 µg/mL (≈ 0.333 µM) | 1 µg/mL (≈ 2.56 µM) | 0.25 µg/mL (≈ 0.64 µM) |  |  | 0.13 µg/mL (≈ 0.333 µM) |  |  | MIC (Pseudomonas aeruginosa [11]): 2 µg/mL (≈ 5.12 µM)
CC(C)(C)n1cc(C(=O)O)c(=O)c2cc(F)c(N3C[C@@H](CN)[C@@H](F)C3)nc21 | 0.13 µg/mL (≈ 0.342 µM) | 1 µg/mL (≈ 2.63 µM) | 0.5 µg/mL (≈ 1.31 µM) | 0.5 µg/mL (≈ 1.31 µM) | 0.25 µg/mL (≈ 0.657 µM) | 0.015 µg/mL (≈ 0.0394 µM) | 0.5 µg/mL (≈ 1.31 µM) | 0.25 µg/mL (≈ 0.657 µM) | 4.5 mg/kg | 18 mg/kg | 0.06 µg/mL (≈ 0.158 µM) | 18 mg/kg | 18 mg/kg | 
CC(C)(C)n1cc(C(=O)O)c(=O)c2cc(F)c(N3C[C@H]4C[C@@H]3CN4)cc21.CS(=O)(=O)O | 2 µg/mL | 4 µg/mL | 0.25 µg/mL | 0.5 µg/mL | 0.25 µg/mL | 0.5 µg/mL | 2 µg/mL |  |  |  | 0.5 µg/mL |  |  | MIC (Klebsiella pneumoniae [12]): 0.13 µg/mL; solubility [13]: 230 µg/mL
CN1CCN(c2cc3c(cc2F)c(=O)c(C(=O)O)cn3C(C)(C)C)CC1.Cl | 4 µg/mL | 16 µg/mL | 1 µg/mL |  | 0.25 µg/mL | 0.03 µg/mL | 0.25 µg/mL | 0.25 µg/mL |  |  | 0.03 µg/mL |  |  | MIC (Pseudomonas aeruginosa [14]): 0.5 µg/mL
CN1C2CCC1CN(c1cc3c(cc1F)c(=O)c(C(=O)O)cn3C(C)(C)C)C2.Cl | 2 µg/mL | 8 µg/mL | 0.5 µg/mL | 4 µg/mL | 0.13 µg/mL | 0.13 µg/mL | 1 µg/mL | 0.13 µg/mL |  |  |  |  |  | MIC (Escherichia coli [2]): 0.5 µg/mL
CC(C)(C)n1cc(C(=O)O)c(=O)c2cc(F)c(N3CCC(N)C3)cc21.Cl (stereo not given) | 0.25 µg/mL | 2 µg/mL | 1 µg/mL | 1 µg/mL | 0.13 µg/mL | 0.03 µg/mL | 0.5 µg/mL | 0.25 µg/mL | 8.2 mg/kg | 5.4 mg/kg | 0.06 µg/mL | 19.9 mg/kg | 23 mg/kg | solubility [15]: 70 µg/mL
CC(C)(C)n1cc(C(=O)O)c(=O)c2cc(F)c(N3C[C@H]4C[C@@H]3CN4)nc21 | 0.13 µg/mL (≈ 0.361 µM) | 1 µg/mL (≈ 2.77 µM) | 0.06 µg/mL (≈ 0.166 µM) | 0.25 µg/mL (≈ 0.694 µM) | 0.06 µg/mL (≈ 0.166 µM) | 0.06 µg/mL (≈ 0.166 µM) | 0.25 µg/mL (≈ 0.694 µM) |  | 1.6 mg/kg | 1.8 mg/kg | 0.06 µg/mL (≈ 0.166 µM) | 4.7 mg/kg | 4.9 mg/kg | Cmax (Canis familiaris [16]): 5600 ng/mL; MIC (Klebsiella pneumoniae [17]): 0.06 µg/mL (≈ 0.166 µM); half-life (Canis familiaris [18]): 4.5 h; LD50 (Mus musculus [19]): 303 mg/kg; solubility [15]: 80 µg/mL (≈ 222 µM); LD50 (Mus musculus [20]): 5000 mg/kg; AUC (Canis familiaris [21]): 55000 ng·h/mL; dose excreted (in vivo): 20%
O=C(O)c1cn(C2CC2)c2cc(N3CCNCC3)c(F)cc2c1=O [CIPROFLOXACIN] | 0.5 µg/mL (≈ 1.51 µM) | 4 µg/mL (≈ 12.1 µM) | 0.3 µg/mL (≈ 0.905 µM) | 0.13 µg/mL (≈ 0.392 µM) |  | 0.13 µg/mL (≈ 0.392 µM) | 0.015 µg/mL (≈ 0.0453 µM) | 0.03 µg/mL (≈ 0.0905 µM) |  | 1 mg/kg |  | 2.6 mg/kg | 1.5 mg/kg | ED50 (Staphylococcus aureus [22]): 3.4 mg/kg
CCn1cc(C(=O)O)c(=O)c2cc(F)c(N3CCNCC3)cc21 [NORFLOXACIN] | 4 µg/mL (≈ 12.5 µM) | 8 µg/mL (≈ 25.1 µM) | 0.13 µg/mL (≈ 0.407 µM) | 0.5 µg/mL (≈ 1.57 µM) | 0.06 µg/mL (≈ 0.188 µM) | 0.25 µg/mL (≈ 0.783 µM) | 0.015 µg/mL (≈ 0.047 µM) | 0.03 µg/mL (≈ 0.0939 µM) |  | 13 mg/kg | 0.13 µg/mL (≈ 0.407 µM) | 12.6 mg/kg | 8 mg/kg | ED50 (Staphylococcus aureus [22]): 1.9 mg/kg
